Measurements taken from ChEMBL document CHEMBL4823301, “Synthesis of acyclic nucleoside phosphonates targeting flavin-dependent thymidylate synthase in Mycobacterium tuberculosis” (Bioorg Med Chem, 2021).
Activity calls are given as the source filed them. No cut-off for these calls is given here.

Legend:
[1] = target: T1, Flavin-dependent thymidylate synthase (Mycobacterium tuberculosis) (UniProt P9WG57); test: Inhibition of Mycobacterium tuberculosis H37Rv ThyX expressed in Escherichia coli BL21(DE3) using 100 uM dUMP as substrate in presence of FAD cofactor at 200 uM incubated for 10 mins prior to the injection of NADPH and measured upto 20 mins by NADPH oxidase based spectrophotometric analysis relative to control; details: time 30.0 min
T1 sequence (whole entry): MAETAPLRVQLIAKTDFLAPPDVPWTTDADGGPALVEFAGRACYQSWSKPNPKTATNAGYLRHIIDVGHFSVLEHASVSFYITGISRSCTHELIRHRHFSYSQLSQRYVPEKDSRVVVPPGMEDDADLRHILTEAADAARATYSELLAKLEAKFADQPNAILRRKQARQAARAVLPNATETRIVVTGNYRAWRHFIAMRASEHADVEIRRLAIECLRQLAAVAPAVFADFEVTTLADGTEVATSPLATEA
Summary of the method: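 Mtb ThyX from E. coli BL21(DE3)/pLysS carrying pET24d, purified and stored at −20 °C, with a FAD:ThyX ratio of 1:3. Compound was preincubated 10 min at 25 °C. Injected NADPH started the reaction, and A340 fall was read up to 20 min. Duplicates; % inhibition = (1−Vi/Vo)×100 from initial rates.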

[2] = target: T1, Flavin-dependent thymidylate synthase (Mycobacterium tuberculosis); test: Inhibition of Mycobacterium tuberculosis H37Rv ThyX expressed in Escherichia coli BL21(DE3) using 100 uM dUMP as substrate in absence of FAD cofactor at 200 uM incubated for 10 mins prior to the injection of NADPH and measured upto 20 mins by NADPH oxidase based spectrophotometric analysis; details: time 30.0 min
[3] = target: T1, Flavin-dependent thymidylate synthase (Mycobacterium tuberculosis); test: Inhibition of Mycobacterium tuberculosis H37Rv ThyX expressed in Escherichia coli BL21(DE3) using 10 uM dUMP as substrate in presence of FAD cofactor at 200 uM incubated for 10 mins prior to the injection of NADPH and measured upto 20 mins by NADPH oxidase based spectrophotometric analysis; details: time 30.0 min
[4] = Inhibition of flavin-dependent thymidylate synthetase (unknown origin); design: species or system Bacteria

| SMILES | inhibition [1] [%] | inhibition [2] | inhibition [3] | Ki [4] [nM] |
| --- | --- | --- | --- | --- |
| O=c1[nH]c(=O)n(CC=CCP(=O)(O)O)c2ccccc12 | 15.8 | inactive | inactive |  |
| O=c1[nH]c(=O)n(CC=CCP(=O)(O)O)cc1Cc1ccccc1 | 23.7 | inactive | inactive |  |
| CCCCCCCC(=O)NCC#Cc1ccc2c(c1)c(=O)[nH]c(=O)n2CC=CCP(=O)(O)O | 0 | inactive | inactive |  |
| CCCCCCNC(=O)NCC#Cc1ccc2c(c1)c(=O)[nH]c(=O)n2CC=CCP(=O)(O)O | 14.9 | inactive | inactive |  |
| O=C(Cc1ccccc1)NCC#Cc1ccc2c(=O)[nH]c(=O)n(CC=CCP(=O)(O)O)c2c1 | 14.7 | inactive | inactive |  |
| O=C1c2ccccc2C(=O)C(c2ccco2)C1O (configuration not stated) |  |  |  | 28 |
| O=C(Cc1ccccc1)NCC#Cc1ccc2c(c1)c(=O)[nH]c(=O)n2CC=CCP(=O)(O)O | 0 | inactive | inactive |  |
| Cc1ccc2c(c1)c(=O)[nH]c(=O)n2CC=CCP(=O)(O)O | 26.2 | inactive | inactive |  |
| COc1ccc2c(=O)[nH]c(=O)n(CC=CCP(=O)(O)O)c2c1 | 26.4 | inactive | inactive |  |
| CCCCCCCC(=O)NCC#Cc1ccc2c(=O)[nH]c(=O)n(CC=CCP(=O)(O)O)c2c1 | 14.9 | inactive | inactive |  |
| CCCCCCNC(=O)NCC#Cc1cn(CC=CCP(=O)(O)O)c(=O)[nH]c1=O | 0 | inactive | inactive |  |
| CCCCCCCC(=O)NCC#Cc1cn(CC=CCP(=O)(O)O)c(=O)[nH]c1=O | 0 | inactive | inactive |  |
| CCCCCCNC(=O)NCC#Cc1ccc2c(=O)[nH]c(=O)n(CC=CCP(=O)(O)O)c2c1 | 31.8 | inactive | inactive |  |
